Activity calls are given as the source filed them.
What was measured:
Mus musculus [1] = assay: Anti-asthmatic activity against OVA/Aspergillus-sensitized protease-mediated C57BL/6J mouse model allergic asthma assessed as reduction in macrophages in BAL fluid at 10 mg/kg,ip followed by 0.5 hrs OVA challenge and measured after 48 hrs; format: functional, organism-based; details: time 48.5 hrs
[2] = Stability in rat plasma assessed as parent compound remaining at 1 uM and measured at 120 mins by LC-MS/MS analysis; format: ADME, cell-free; details: 2 h
In short: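 Plasma from human, rat and mouse; percent parent remaining at 120 min.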

[3] = Lipophilicity, log D of compound at pH 7.4 incubated for 20 hrs by HPLC analysis; format: physicochemical; details: buffer
Mus musculus [4] = assay: Protection against cardiac ischemia/reperfusion induced C57BL/6J mouse injury model assessed as reduction in infarct size at 2 mg/kg, sc prior to 0.5 hrs of myocardial ischemia and 48 h of reperfusion (Rvb= 26.4%); format: functional; set-up: scale not given: the % may be the effect or the level left; details: time 48.5 hrs
[5] = Selectivity ratio, ratio of IC50 for displacement of fluorescent tracer 4-(4-(1-(4-(1-(6-(3-carboxylato-4-(3-iminio-3H-xanthen-9-yl)benzamido)hexyl)-4,5-dihydro-1H-pyrrol-3-yl)butyl)piperidin-1-ium-4-yl)phenyl)-7-(4-(trifluoromethyl)phenyl)-2-naphthoate from mouse P2Y14R stably expressed in human HEK293 cells to IC50 for displacement of fluorescent tracer 4-(4-(1-(4-(1-(6-(3-carboxylato-4-(3-iminio-3H-xanthen-9-yl)benzamido)hexyl)-4,5-dihydro-1H-pyrrol-3-yl)butyl)piperidin-1-ium-4-yl)phenyl)-7-(4-(trifluoromethyl)phenyl)-2-naphthoate from human P2Y14R stably expressed in CHO cells; format: cell-based
P2Y purinoceptor 14 = target: T1, P2Y purinoceptor 14 (Homo sapiens, UniProt Q15391); assay: Displacement of fluorescent tracer 4-(4-(1-(4-(1-(6-(3-carboxylato-4-(3-iminio-3H-xanthen-9-yl)benzamido)hexyl)-4,5-dihydro-1H-pyrrol-3-yl)butyl)piperidin-1-ium-4-yl)phenyl)-7-(4-(trifluoromethyl)phenyl)-2-naphthoate from human P2Y14R stably expressed in CHO cells assessed as inhibition constant by flow cytometry; format: cell-based
T1 sequence (Q15391 whole entry): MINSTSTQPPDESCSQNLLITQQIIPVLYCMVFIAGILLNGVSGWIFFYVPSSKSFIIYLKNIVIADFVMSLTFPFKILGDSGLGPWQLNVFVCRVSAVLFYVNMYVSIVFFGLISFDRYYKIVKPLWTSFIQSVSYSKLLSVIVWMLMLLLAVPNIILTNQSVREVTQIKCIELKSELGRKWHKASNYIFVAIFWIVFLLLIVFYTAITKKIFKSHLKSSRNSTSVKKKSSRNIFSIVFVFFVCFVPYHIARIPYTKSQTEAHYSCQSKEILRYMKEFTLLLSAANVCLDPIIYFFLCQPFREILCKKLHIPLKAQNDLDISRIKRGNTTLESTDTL
In short: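 Whole-cell competitive binding: CHO cells expressing hP2Y14R (or HEK-293 cells expressing mP2Y14R) incubated with AlexaFluor488-labelled antagonist tracer at 20 nM.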

[6] = Protein binding in mouse plasma assessed as bound fraction; format: ADME, cell-free
Mus musculus [7] = assay: Protection against cardiac ischemia/reperfusion induced C57BL/6J mouse injury model assessed as reduction in infarct area by measuring AAR/TTA ratio at 2 mg/kg, sc prior to 0.5 hrs of myocardial ischemia and 48 h of reperfusion (Rvb= […]); format: functional; set-up: scale not given: the % may be the effect or the level left; details: time 48.5 hrs
Mus musculus [8] = assay: Antiallodynic activity in CCI surgery neuropathic pain Hsd:ICR mouse model assessed as reversal of mechano-allodynia by measuring paw withdrawal threshold at 10 micromol/kg,po and measured at 1 hrs by von frey test; format: functional, organism-based; details: dose 10.0 µmol/kg
In short: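 CCI neuropathic pain in adult male CD-1 mice. Single oral gavage dose of 10 μmol/kg on day 7 post-surgery. Vehicle 5% DMSO + 10% (Kolliphor HS 15:DMSO 5:95) in 0.5% methylcellulose, 0.2 mL. Von Frey paw withdrawal threshold on both hindpaws. Mean ± SD; two-way ANOVA with Dunnett's test.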

For O=C(O)c1cc(-c2ccc([C@]3(O)[C@@H]4CNC[C@H]3C4)cc2)c2ccc(-c3ccc(C(F)(F)F)cc3)cc2c1, the Activity (Mus musculus [1]) was “inactive”, the Stability [2] was 81.3% and the logD at 20 h [3] was 1.2. It also gave an Activity (Mus musculus [4]) of 31.8%, a Ratio IC50 [5] of 0.811 and a Ki (P2Y purinoceptor 14) of 3.44 nM. The PPB [6] was 99.86%, the Activity (Mus musculus [7]) was 33.7% and the Activity (Mus musculus [8]) was “Active”.
